Numbered stars: 1 amine (or outer) side, 2 acyl side, 3 side chain; on linkers, the order of the positions; unused ones are H or OH. Square brackets hold non-standard residues; d marks the D form. Peptide text beside a SMILES is read from it. * marks the point of attachment. Emetine(N2') = CC[C@H]1CN2CCc3cc(OC)c(OC)cc3[C@@H]2C[C@@H]1C[C@@H]1c2cc(OC)c(OC)cc2CCN1*; PABC = O=C(OCc1ccc(N[*:1])cc1)[*:2]
Key:
[1] = system: PrEC cells; assay: Cytotoxicity in normal prostatic epithelial cells in serum free media
[2] = system: MDA-MB-231; assay: MTT cell proliferation; assay type: cell-based, human; details: 3-day exposure, media with 10% FBS
[3] = Stability of prodrug 11 in human plasma; assay type: in vitro ADME; details: human plasma (EDTA), 400 μM, 37°C, 24 hr, methanol precipitation, HPLC and MS
How it was run: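 Compound from 10 mM DMSO stock was added to EDTA-anticoagulated human plasma, with a PBS control at the same concentration. Incubated at 37°C for 24 hr. At time points, 100 μl aliquots received 200 μl cold methanol, sat on ice 10 min, and were centrifuged at 13,000 rpm for 6 min. Supernatant analysed by HPLC and mass spectrometry.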

[4] = system: LNCaP; assay: MTT cell proliferation; details: 3-day exposure, media with 10% FBS
[5] = system: PC3; assay: MTT cell proliferation; details: 3-day exposure, media with 10% FBS
[6] = molecular target: T1, FAP (Homo sapiens, UniProt Q12884); assay: FAP-mediated hydrolysis of prodrugs ex vivo; assay type: in vitro ADME; details: purified FAP 300 nM, 37°C, up to 24 hr
T1 sequence (Q12884 27-760 limits assumed): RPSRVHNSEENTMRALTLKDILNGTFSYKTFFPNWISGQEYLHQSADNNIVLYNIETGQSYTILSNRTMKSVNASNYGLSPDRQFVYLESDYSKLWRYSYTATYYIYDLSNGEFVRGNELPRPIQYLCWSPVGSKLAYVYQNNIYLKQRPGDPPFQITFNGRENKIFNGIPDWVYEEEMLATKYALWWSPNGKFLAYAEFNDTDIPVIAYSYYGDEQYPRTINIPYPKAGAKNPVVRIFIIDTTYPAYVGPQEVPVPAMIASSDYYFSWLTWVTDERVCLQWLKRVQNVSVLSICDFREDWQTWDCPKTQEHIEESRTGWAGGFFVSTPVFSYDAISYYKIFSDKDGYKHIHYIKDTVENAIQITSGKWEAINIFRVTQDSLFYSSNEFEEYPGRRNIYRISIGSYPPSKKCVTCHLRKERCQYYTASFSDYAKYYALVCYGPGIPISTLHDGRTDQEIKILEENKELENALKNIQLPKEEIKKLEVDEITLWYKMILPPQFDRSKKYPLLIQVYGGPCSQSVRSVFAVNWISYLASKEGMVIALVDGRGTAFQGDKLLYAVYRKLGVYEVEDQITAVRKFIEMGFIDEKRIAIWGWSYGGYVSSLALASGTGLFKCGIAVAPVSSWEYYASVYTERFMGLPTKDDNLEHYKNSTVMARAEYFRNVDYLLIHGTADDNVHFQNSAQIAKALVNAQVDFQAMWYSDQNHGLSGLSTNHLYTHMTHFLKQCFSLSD

[7] = system: MCF-7; assay: MTT cell proliferation; details: 3-day exposure, media with 10% FBS
[8] = system: FAP and DPPIV; assay: Tandem hydrolysis by mixture of purified FAP and DPPIV; assay type: in vitro ADME; details: FAP 300 nM + DPPIV 30 nM, 37°C, HPLC and MS
How it was run: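 FAP expressed in Schneider S2 cells (induced with 500 μM CuSO4) and purified from supernatant on Ni-NTA; DPPIV is human recombinant from sf9 cells. Enzymes (FAP 300 nM, DPPIV 30 nM) in 100 mM Tris, 100 mM NaCl, pH 7.8. Substrate from 10 mM DMSO stock, 250 μM final, 2.5% DMSO. Shaken at 37°C for 24 hr; time-point aliquots quenched in cold acetonitrile, then HPLC and MS.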

With `CC[C@H]1CN2CCc3cc(OC)c(OC)cc3[C@@H]2C[C@@H]1C[C@@H]1c2cc(OC)c(OC)cc2CCN1C(=O)OCc1ccc(NC(=O)[C@@H]2CCCN2C(=O)[C@H](C)NC(=O)[C@@H]2CCCN2C(=O)CNC(=O)[C@H](C)NC(=O)[C@@H]2CCCN2C(=O)CNC(=O)[C@H](CO)NC(=O)[C@H](C)NC(C)=O)cc1` [Compound 11] (Ac-ASGPAGPAP[PABC]-{Emetine(N2')}) the “cytotoxicity to PrEC at 100 nM and 1,000 nM (in words)” value ([1]; 3-day exposure, keratinocyte serum free media, no FAP or DPPIV) was “not cytotoxic”, the IC50 ([1]; read-out: calculated IC50 in the PrEC cell lines, 3-day exposure, expanded dose range, serum free media, absence of FAP and DPPIV) was 7.73 µM and the “fold less cytotoxic than emetine in PrEC” value ([1]; serum free media, absence of FAP and DPPIV) was “more than 200 fold”. The “IC50 compared with emetine, MDA-MB-231 (in words)” value [2] was “identical to that for emetine”, the “precursor 10 or emetine detected after incubation in human plasma” value [3] was “No detectable amount” and the “cytotoxicity / IC50 compared with emetine, LNCaP (in words)” value [4] was “identical to that for emetine”. The “cytotoxicity / IC50 compared with emetine, PC3 (in words)” value [5] was “identical to that for emetine”, the “cleavage by recombinant purified FAP (in words)” value [6] was “progressively cleaved to the intermediate (precursor) 10” and the “cytotoxicity / IC50 compared with emetine, MCF-7 (in words)” value [7] was “identical to that for emetine”. The “% emetine formed from 11, 2 hr” value ([8]; 2 hr) was 22%, the “% precursor 10 formed from 11, 2 hr” value ([8]; 2 hr) was 56% and the “% emetine formed from 11, 4 hr” value ([8]; 4 hr) was 36%. The “% precursor 10 formed from 11, 4 hr” value ([8]; 4 hr) was 58% and the “% precursor 10 in solution, 24 hr” value ([8]; 24 hr) was 25%.

Reference: article PMC6432629 (The Prostate, 2016)
